Converted amounts (≈) assume the structure as drawn. The source made the active and inactive calls. The calls are words filed in the database; no cut-off is given here.
Experiments:
[1] = Inhibition of trypsin
[2] = Inhibition of chymotrypsin
Method in brief: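 Alpha-chymotrypsin type II was made up at 15 U/mL in 50 mM Tris-HCl (pH 7.6). The enzyme and test solution were preincubated at 37 °C for 5 min. Substrate solution was N-succinyl-L-phenylalanyl-p-nitroanilide, 1 mg/mL in buffer. After adding it, absorbance at 405 nm was read at once and again after 30 min at 37 °C.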

[3] = Inhibition of trypsin at 20 ug/ml
[4] = target: Prothrombin (Homo sapiens) (UniProt P00734); assay: Inhibition of thrombin at 20 ug/ml

Compound | IC50 [1] | IC50 [2] | Activity [3] | Activity [4]
CCCCCC(=O)N[C@@H](CCC(=O)O)C(=O)N[C@@H]1C(=O)N[C@@H](CCCNC(=N)N)C(=O)N[C@H]2CC[C@@H](O)N(C2=O)[C@@H](CC(C)C)C(=O)N(C)[C@@H](Cc2ccc(O)cc2)C(=O)N[C@@H](C(C)C)C(=O)O[C@@H]1C [MICROPEPTIN B] | 0.25 µg/mL (≈ 0.253 µM) | – | – | –
CCCCCC(=O)N[C@@H](CCC(=O)O)C(=O)N[C@@H]1C(=O)N[C@@H](Cc2ccc(O)cc2)C(=O)N[C@H]2CC[C@@H](O)N(C2=O)[C@@H](Cc2ccccc2)C(=O)N(C)[C@@H](Cc2ccc(O)cc2)C(=O)N[C@@H](C(C)C)C(=O)O[C@@H]1C [MICROPEPTIN C] | – | 1.1 µg/mL (≈ 1.07 µM) | inactive | inactive
CCCCCCCC(=O)N[C@@H](CCC(=O)O)C(=O)N[C@@H]1C(=O)N[C@@H](Cc2ccc(O)cc2)C(=O)N[C@H]2CC[C@@H](O)N(C2=O)[C@@H](Cc2ccccc2)C(=O)N(C)[C@@H](Cc2ccc(O)cc2)C(=O)N[C@@H](C(C)C)C(=O)O[C@@H]1C [MICROPEPTIN D] | – | 1.2 µg/mL (≈ 1.14 µM) | inactive | inactive
CCCCCC(=O)N[C@@H](CCC(=O)O)C(=O)N[C@@H]1C(=O)N[C@@H](Cc2ccc(O)cc2)C(=O)N[C@H]2CC[C@@H](O)N(C2=O)[C@@H](CC(C)C)C(=O)N(C)[C@@H](Cc2ccc(O)cc2)C(=O)N[C@@H](C(C)C)C(=O)O[C@@H]1C [MICROPEPTIN E] | – | 1 µg/mL (≈ 1.01 µM) | inactive | inactive
CCCCCCCC(=O)N[C@@H](CCC(=O)O)C(=O)N[C@@H]1C(=O)N[C@@H](Cc2ccc(O)cc2)C(=O)N[C@H]2CC[C@@H](O)N(C2=O)[C@@H](CC(C)C)C(=O)N(C)[C@@H](Cc2ccc(O)cc2)C(=O)N[C@@H](C(C)C)C(=O)O[C@@H]1C [MICROPEPTIN F] | – | 1.5 µg/mL (≈ 1.47 µM) | inactive | inactive
CCCCCC(=O)N[C@@H](CCC(=O)O)C(=O)N[C@@H]1C(=O)N[C@@H](Cc2ccc(O)cc2)C(=O)N[C@H]2CC[C@@H](O)N(C2=O)[C@@H](Cc2ccccc2)C(=O)N(C)[C@@H](Cc2c[nH]c3ccccc23)C(=O)N[C@@H](C(C)C)C(=O)O[C@@H]1C [MICROPEPTIN T 1] | 3 µg/mL (≈ 2.85 µM) | – | – | –
